Test results published in ChEMBL document CHEMBL1139795, “Capped diaminopropionamide-glycine dipeptides are inhibitors of CC chemokine receptor 2 (CCR2)” (Bioorg Med Chem Lett, 2007).

Key:
[1] = molecular target: T1, C-C chemokine receptor type 2 (Homo sapiens, UniProt P41597); assay: Displacement of [125]MCP1 from CCR2 in human PBMCs at 1 uM
Method in brief: (§1)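 Human PBMCs were incubated with 0.3 nM [125I]MCP-1 at 23 °C. Percent inhibition of binding was measured at one fixed inhibitor concentration, n = 1.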
Target sequence in this assay (P41597 whole entry, looked up): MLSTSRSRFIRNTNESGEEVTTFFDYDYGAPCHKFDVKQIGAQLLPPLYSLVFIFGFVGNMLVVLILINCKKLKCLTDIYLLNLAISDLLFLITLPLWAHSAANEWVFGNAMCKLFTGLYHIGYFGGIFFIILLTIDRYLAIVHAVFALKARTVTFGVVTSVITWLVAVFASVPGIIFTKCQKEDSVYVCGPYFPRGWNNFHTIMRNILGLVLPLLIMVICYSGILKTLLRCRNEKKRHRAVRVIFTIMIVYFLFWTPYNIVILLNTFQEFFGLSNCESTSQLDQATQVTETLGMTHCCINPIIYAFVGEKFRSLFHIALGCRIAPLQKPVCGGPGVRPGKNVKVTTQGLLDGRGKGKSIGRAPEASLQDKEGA

[2] = molecular target: T2, C-C chemokine receptor type 1 (Homo sapiens) (UniProt P32246); assay: Inhibition of CCR1 at 10 uM
T2 sequence (whole entry): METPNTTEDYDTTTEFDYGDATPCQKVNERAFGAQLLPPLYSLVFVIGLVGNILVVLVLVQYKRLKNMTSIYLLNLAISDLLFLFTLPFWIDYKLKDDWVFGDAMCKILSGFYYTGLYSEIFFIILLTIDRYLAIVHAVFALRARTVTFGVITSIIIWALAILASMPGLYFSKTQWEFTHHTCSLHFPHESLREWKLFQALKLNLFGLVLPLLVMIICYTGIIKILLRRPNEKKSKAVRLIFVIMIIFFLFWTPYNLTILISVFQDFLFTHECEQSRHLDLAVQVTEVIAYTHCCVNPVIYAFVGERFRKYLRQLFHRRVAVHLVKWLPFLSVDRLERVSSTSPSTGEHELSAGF

[3] = molecular target: T1, C-C chemokine receptor type 2; assay: Displacement of [125]MCP1 from CCR2 in human PBMCs at 10 uM; method in brief: as §1
Target sequence in this assay (P41597 whole entry, looked up): as the sequence (P41597 whole entry, looked up) above

[4] = molecular target: T1, C-C chemokine receptor type 2; assay: Displacement of [125]MCP1 from CCR2 in human PBMCs
Method in brief: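 Competition binding with 0.3 nM [125I]MCP-1 on human peripheral blood mononuclear cells at 23 °C. IC50 given as mean ± SD (n = 2) or mean ± SEM (n > 2). Single determinations are listed with n = 1.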
Target sequence in this assay (P41597 whole entry): as the sequence (P41597 whole entry, looked up) above

[5] = molecular target: T1, C-C chemokine receptor type 2; assay: Antagonist activity at CCR2 in THP1 cells assessed as inhibition of MCP1-induced Ca2+ flux; format: functional, cell-based, THP-1
Target sequence in this assay (P41597 whole entry): as the sequence (P41597 whole entry, looked up) above

[6] = molecular target: T3, C-C chemokine receptor type 3 (Homo sapiens, UniProt P51677); assay: Displacement of [125I]eotaxin from human CCR3 expressed in CHO cells; format: cell-based
T3 sequence (P51677 whole entry): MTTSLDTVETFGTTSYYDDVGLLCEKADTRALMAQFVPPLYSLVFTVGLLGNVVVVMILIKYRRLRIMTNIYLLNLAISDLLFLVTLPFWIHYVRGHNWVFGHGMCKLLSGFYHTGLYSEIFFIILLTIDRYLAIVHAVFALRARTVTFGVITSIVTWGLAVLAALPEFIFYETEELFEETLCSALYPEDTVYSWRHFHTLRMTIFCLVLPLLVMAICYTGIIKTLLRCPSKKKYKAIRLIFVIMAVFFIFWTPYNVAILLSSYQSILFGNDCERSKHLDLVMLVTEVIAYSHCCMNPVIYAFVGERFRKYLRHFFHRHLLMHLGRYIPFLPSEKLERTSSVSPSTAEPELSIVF
Method in brief: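 Binding of 0.15 nM [125I]eotaxin to CHO cells expressing human CCR3. Data are a single determination, mean ± SD (n = 2), or mean ± SEM (n indicated). ">" means less than 50% response at the stated concentration.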

[7] = molecular target: Sigma non-opioid intracellular receptor 1 (Homo sapiens) (UniProt Q99720); assay: Inhibition of sigma 1 receptor at 10 uM
Chain of Sigma non-opioid intracellular receptor 1 (Homo sapiens) (Q99720 whole entry): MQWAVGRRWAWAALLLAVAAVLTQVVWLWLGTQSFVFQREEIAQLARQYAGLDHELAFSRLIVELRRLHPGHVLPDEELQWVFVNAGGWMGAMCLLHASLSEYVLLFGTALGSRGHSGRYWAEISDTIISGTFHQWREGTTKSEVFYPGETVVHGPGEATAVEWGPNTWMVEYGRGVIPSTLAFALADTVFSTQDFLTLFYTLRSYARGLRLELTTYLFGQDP

[8] = molecular target: Mu-type opioid receptor (Homo sapiens) (UniProt P35372); assay: Inhibition of opiate mu receptor at 10 uM
Chain of Mu-type opioid receptor (Homo sapiens) (P35372 whole entry): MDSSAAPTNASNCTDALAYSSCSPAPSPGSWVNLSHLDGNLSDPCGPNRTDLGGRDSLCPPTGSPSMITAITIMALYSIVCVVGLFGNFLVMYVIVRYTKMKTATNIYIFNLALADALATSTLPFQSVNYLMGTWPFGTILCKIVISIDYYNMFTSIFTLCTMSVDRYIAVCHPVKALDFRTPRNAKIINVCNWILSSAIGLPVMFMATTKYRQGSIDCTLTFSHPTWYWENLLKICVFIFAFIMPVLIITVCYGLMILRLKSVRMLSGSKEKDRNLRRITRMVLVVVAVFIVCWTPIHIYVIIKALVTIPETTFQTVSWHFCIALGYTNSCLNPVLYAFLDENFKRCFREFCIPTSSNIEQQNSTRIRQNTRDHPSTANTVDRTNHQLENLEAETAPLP

[9] = molecular target: C-C chemokine receptor type 5 (Homo sapiens) (UniProt P51681); assay: Inhibition of CCR5 receptor at 10 uM
Chain of C-C chemokine receptor type 5 (Homo sapiens) (P51681 whole entry, looked up): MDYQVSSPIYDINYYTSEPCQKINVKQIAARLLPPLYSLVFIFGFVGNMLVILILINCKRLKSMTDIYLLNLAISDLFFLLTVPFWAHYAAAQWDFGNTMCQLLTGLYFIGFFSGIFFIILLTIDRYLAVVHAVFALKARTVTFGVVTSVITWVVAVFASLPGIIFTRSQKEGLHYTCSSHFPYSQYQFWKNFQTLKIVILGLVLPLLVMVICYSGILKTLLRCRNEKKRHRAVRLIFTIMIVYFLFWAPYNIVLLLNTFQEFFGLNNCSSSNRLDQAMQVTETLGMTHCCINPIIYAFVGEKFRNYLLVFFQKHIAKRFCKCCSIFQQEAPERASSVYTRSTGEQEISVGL

[10] = molecular target: L-type calcium channel (Homo sapiens, UniProt O60840+Q01668+Q13698+Q13936); assay: Inhibition of L-type calcium channel at 10 uM
[11] = species on record: Homo sapiens; assay: Inhibition of sodium channel at 10 uM
[12] = molecular target: Histamine H2 receptor (Homo sapiens) (UniProt P25021); assay: Inhibition of histamine H2 receptor at 10 uM
Chain of Histamine H2 receptor (Homo sapiens) (P25021 whole entry): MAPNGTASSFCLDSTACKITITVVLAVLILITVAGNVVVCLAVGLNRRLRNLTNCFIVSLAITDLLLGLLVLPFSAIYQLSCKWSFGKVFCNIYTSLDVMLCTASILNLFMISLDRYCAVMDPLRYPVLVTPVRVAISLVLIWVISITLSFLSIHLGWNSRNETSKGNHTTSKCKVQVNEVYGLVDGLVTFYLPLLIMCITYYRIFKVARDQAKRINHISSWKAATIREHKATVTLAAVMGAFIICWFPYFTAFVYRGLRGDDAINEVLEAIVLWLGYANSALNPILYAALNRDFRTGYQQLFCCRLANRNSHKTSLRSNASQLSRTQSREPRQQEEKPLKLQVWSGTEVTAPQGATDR

SMILES	inhibition [2] [%]	IC50 [4] [nM]	also measured
COc1ccc(CNC[C@H](NC(=O)CNC(=O)c2cccc(C(F)(F)F)c2)C(=O)NC(C)(C)C)c(OC)c1	< 30		Activity [1]: 37%
Cc1ccc(CNC[C@H](NC(=O)CNC(=O)c2cc(C(F)(F)F)ccc2NCc2ccccc2)C(=O)NC(C)(C)C)c(C)c1	< 30	19	IC50 [5]: 57 nM; IC50 [6]: > 10000 nM
COC(=O)c1ccc(CNC[C@H](NC(=O)CNC(=O)c2cccc(C(F)(F)F)c2)C(=O)NC(C)(C)C)cc1	< 30		Activity [1]: 20%
CC(C)(C)NC(=O)[C@H](CNCc1ccc(-c2ccccc2)cc1)NC(=O)CNC(=O)c1cccc(C(F)(F)F)c1	< 30		Activity [1]: 30%
CCNc1cc(C(=O)NCC(=O)N[C@@H](CNCc2ccc(C)cc2C)C(=O)NC(C)(C)C)cc(C(F)(F)F)c1	< 30	19	IC50 [5]: 58 nM; IC50 [6]: > 10000 nM
Cc1ccc(CNC[C@H](NC(=O)CNC(=O)c2cc(N)cc(C(F)(F)F)c2)C(=O)NC(C)(C)C)c(C)c1	< 30	23	IC50 [5]: 52 nM; IC50 [6]: > 10000 nM
Cc1ccc(CNC[C@H](NC(=O)CNC(=O)c2cc(C(F)(F)F)ccc2N)C(=O)NC(C)(C)C)c(C)c1	< 30	11	inhibition [7]: > 70%; inhibition [8]: > 70%; inhibition [9]: > 70%; IC50 [5]: 8 nM; IC50 [6]: 750 nM; inhibition at 10 µM [10]: > 70%; inhibition [11]: > 70%; inhibition [12]: > 70%
Cc1ccc(CNC[C@H](NC(=O)CNC(=O)c2cccc(C(F)(F)F)c2)C(=O)NC(C)(C)C)cc1F	< 30		Activity [1]: 27%
Cc1ccc(CNC[C@H](NC(=O)CNC(=O)c2cc(C(F)(F)F)ccc2NC(=O)NC(C)C)C(=O)NC(C)(C)C)c(C)c1	< 30	15	IC50 [5]: 58 nM; IC50 [6]: 10000 nM
Cc1ccc(CNC[C@H](NC(=O)CNC(=O)c2cc(NC(=O)C3CCCCC3)cc(C(F)(F)F)c2)C(=O)NC(C)(C)C)c(C)c1	< 30		Activity [1]: 25%
Cc1ccc(CNC[C@H](NC(=O)CNC(=O)c2cc(NCc3ccccc3)cc(C(F)(F)F)c2)C(=O)NC(C)(C)C)c(C)c1	< 30	110	
COc1ccc(CNC[C@H](NC(=O)CNC(=O)c2cccc(C(F)(F)F)c2)C(=O)NC(C)(C)C)c(C)c1C	< 30	690	
CCNc1ccc(C(F)(F)F)cc1C(=O)NCC(=O)N[C@@H](CNCc1ccc(C)cc1C)C(=O)NC(C)(C)C	< 30	13	IC50 [5]: 84 nM; IC50 [6]: > 10000 nM
Cc1ccc(CNC[C@H](NC(=O)CNC(=O)c2cc(C(F)(F)F)ccc2NC(=O)OC(C)C)C(=O)NC(C)(C)C)c(C)c1	< 30	65	

More lines, main results first:

inhibition [2] [%]	IC50 [4] [nM]	SMILES	also measured
< 30		CCNC(=O)[C@@H](NC(=O)CNC(=O)c1cccc(C(F)(F)F)c1)[C@H](C)NCc1ccc(C)cc1C	Activity [3]: 2%
< 30		Cc1ccc(CNC[C@@H](NC(=O)CNC(=O)c2cccc(C(F)(F)F)c2)C(=O)O)c(C)c1	Activity [3]: 31%
< 30		Cc1ccc(CNC[C@H](NC(=O)[C@H](C)NC(=O)c2cccc(C(F)(F)F)c2)C(N)=O)c(C)c1	Activity [3]: 9%
< 30		Cc1ccc(CN(C)C[C@H](NC(=O)CNC(=O)c2cccc(C(F)(F)F)c2)C(=O)NC(C)(C)C)c(C)c1	Activity [1]: 12%
< 30		CCNC(=O)[C@H](CNCc1ccc(C)cc1C)NC(=O)CCC(=O)c1cccc(C(F)(F)F)c1	Activity [3]: 7%
< 30	66	Cc1ccc(CNC[C@H](NC(=O)CNC(=O)c2cccc(C(F)(F)F)c2)C(N)=O)c(C)c1	IC50 [5]: 69 nM; IC50 [6]: > 10000 nM
< 30	48	Cc1ccc(CNC[C@H](NC(=O)CNC(=O)c2cccc(C(F)(F)F)c2)C(=O)NC(C)(C)C)c(C)c1	IC50 [5]: 52 nM; IC50 [6]: > 10000 nM
< 30		Cc1ccc(CNC[C@H](C)NC(=O)CNC(=O)c2cccc(C(F)(F)F)c2)c(C)c1	Activity [3]: 35%
< 30		Cc1ccc(CNC[C@H](NC(=O)[C@@H](C)NC(=O)c2cccc(C(F)(F)F)c2)C(N)=O)c(C)c1	Activity [3]: 40%
< 30		Cc1ccc(CNC[C@@H](NC(=O)CNC(=O)c2cccc(C(F)(F)F)c2)C(C)C)c(C)c1	Activity [3]: 20%
< 30	770	Cc1ccc(CNCC[C@H](NC(=O)CNC(=O)c2cccc(C(F)(F)F)c2)C(=O)NC(C)(C)C)c(C)c1	
< 30	17	Cc1ccc(CN2CC[C@@H](NC(=O)CNC(=O)c3cccc(C(F)(F)F)c3)C2)c(C)c1	
< 30	750	Cc1ccc(CNC[C@H](NC(=O)CNC(=O)c2cccc(C(F)(F)F)c2)C(=O)NC(C)(C)C)cc1	
